The values below come from ChEMBL document CHEMBL1125684, “Novel site-directed affinity ligands for GABA-gated chloride channels: synthesis, characterization, and molecular modeling of 1-(isothiocyanatophenyl)-4-tert-butyl-2,6,7-trioxabicyclo[2.2.2]octanes ” (J Med Chem, 1991).

Assay [1] has as its target GABA-A receptor; anion channel. Nature of the assay: Apparent affinity by displacement of preincubated [35S]TBPS from rat cortical homogenates at 2400 nM. The gist of the method:
(§1)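 Cortical homogenate (twice-washed, 1:15) pretreated 1 h on ice with acylator (60 nM or 600–2400 nM) plus 200 mM NaCl. It was then washed five times by centrifugation in pH 7.4 phosphate/100 mM NaCl and resuspended chloride-free. Saturation binding used 2–5 nM [35S]TBPS with 0–160 nM unlabeled TBPS, 200 mM NaCl, 2 h at 25 °C. Nonspecific binding was defined by 20 µM picrotoxinin. Kd and Bmax came from Scatchard plots, mean of 3–5 experiments.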

Assay [2] concerns the target T1, GABA-A receptor; anion channel (Rattus norvegicus) (UniProt O09028+P15431+P18506+P18508+P19969+P20236+P23574+P23576+P28471+P28473+P30191+P62813+P63079+P63138+Q91ZM7+Q9ES14). Nature of the assay: Displacement of [35S]TBPS binding to rat cortical homogenates (control). The procedure, abridged: as §1
In general terms: Displacement assays read how much labelled ligand stays bound in the presence of the test substance.

For assay [3], the target named is T1, GABA-A receptor; anion channel (Rattus norvegicus). Nature of the assay: Displacement of [35S]TBPS binding to rat cortical homogenates at 1200 nM. The procedure, abridged:
as §1

Assay [4] has the same target. Kind of assay: Displacement of [35S]TBPS binding to rat cortical homogenates at 1500 nM. The gist of the method: as §1
For assay [5] the target is unchanged. Nature of the assay: Displacement of [35S]TBPS binding to rat cortical homogenates at 2400 nM. The gist of the method: as §1
Assay [6] has the same target. Kind of assay: Displacement of [35S]TBPS binding to rat cortical homogenates at 600 nM. The procedure, abridged: as §1
In assay [7] the target is GABA-A receptor; anion channel. Kind of assay: Inhibition of [35S]TBPS binding to rat cortical membranes. In kind it is cell membranes, Membrane. The procedure, abridged: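 Coincubation: 5 nM [35S]TBPS and acylator (5–1000 nM or 50–10000 nM, depending on ligand) were added simultaneously to washed cortical homogenate. Incubation was in pH 7.4 potassium phosphate with 200 mM NaCl, 2 h at 25 °C. Binding was read by filtration and scintillation, with nonspecific binding defined by 20 µM picrotoxinin. Inhibition was taken as percent of control; N ≥ 3.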

In assay [8] the target is GABA-A receptor; anion channel. Nature of the assay: Inhibition of [35S]-TBPS binding to rat cortical membranes after 60 minute pre-incubation with radioligand. In kind it is cell membranes, Membrane. The procedure, abridged:
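Washed cortical homogenate was incubated with 5 nM [35S]TBPS for 60 min before acylator was added, in pH 7.4 potassium phosphate with 200 mM NaCl at 25 °C. Bound radioligand was collected by GF/B filtration and counted by scintillation. Nonspecific binding was defined by 20 µM picrotoxinin. Inhibition was expressed as percent of control binding without acylator; N ≥ 1.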

Assay [9] has as its target GABA-A receptor; anion channel. Nature of the assay: Apparent affinity by displacement of pre-incubated [35S]-TBPS from rat cortical homogenates (control). The procedure, abridged: as §1
Assay [10] deals with GABA-A receptor; anion channel. Nature of the assay: Apparent affinity by displacement of preincubated [35S]TBPS from rat cortical homogenates at 1200 nM. The gist of the method: as §1
Assay [11] deals with GABA-A receptor; anion channel. Kind of assay: Apparent affinity by displacement of preincubated [35S]-TBPS from rat cortical homogenates at 1500 nM. The gist of the method:
as §1

The target of assay [12] is GABA-A receptor; anion channel. Kind of assay: Apparent affinity by displacement of pre-incubated [35S]-TBPS from rat cortical homogenates at 600 nM. The gist of the method:
as §1

For assay [13], the target named is Gamma-aminobutyric acid receptor subunit gamma-1 (Rattus norvegicus) (UniProt P23574). Nature of the assay: Displacement of [35S]TBPS binding to rat cortical homogenates at 60 nM. The procedure, abridged: as §1
Assay [14] deals with Gamma-aminobutyric acid receptor subunit gamma-1 (Rattus norvegicus, UniProt P23574). Kind of assay: Apparent affinity by displacement of preincubated [35S]TBPS from rat cortical homogenates at 60 nM. The procedure, abridged:
as §1

Usually IC50 stands for the concentration at which inhibition is half-maximal.

Chain of Gamma-aminobutyric acid receptor subunit gamma-1 (Rattus norvegicus) (P23574 whole entry): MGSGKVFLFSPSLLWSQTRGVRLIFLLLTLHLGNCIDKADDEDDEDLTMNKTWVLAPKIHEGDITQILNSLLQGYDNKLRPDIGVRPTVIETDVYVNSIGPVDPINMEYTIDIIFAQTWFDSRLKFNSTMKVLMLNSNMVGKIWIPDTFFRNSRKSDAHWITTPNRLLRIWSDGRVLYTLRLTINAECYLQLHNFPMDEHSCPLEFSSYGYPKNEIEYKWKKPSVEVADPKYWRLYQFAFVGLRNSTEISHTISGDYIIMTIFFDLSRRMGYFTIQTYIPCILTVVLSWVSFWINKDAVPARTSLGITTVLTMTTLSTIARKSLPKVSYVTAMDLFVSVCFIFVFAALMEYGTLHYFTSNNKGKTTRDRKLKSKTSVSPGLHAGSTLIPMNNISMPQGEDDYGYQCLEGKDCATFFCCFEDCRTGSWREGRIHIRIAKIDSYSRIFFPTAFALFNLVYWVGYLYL
Chain of Gamma-aminobutyric acid receptor subunit gamma-1 (P23574 whole entry): as above

With `CC(C)(C)C12COC(c3cccc(N=C=S)c3)(OC1)OC2`, the Kd came to 73.8 nM in assay [1]; 35.3 nM in assay [9]; 51.8 nM in assay [10]; 55.8 nM in [11]; 44.5 nM in [12]. Also, the Bmax was found to be 1080 fM assay-1 in [2]; 889 fM assay-1 in assay [3]; 928 fM assay-1 in assay [4]; 1010 fM assay-1 in [5]; 925 fM assay-1 in assay [6]. Further, the IC50 in assay [7] is 570 nM; in [8], 5400 nM.

For the compound `CC(C)(C)C12COC(c3ccccc3N=C=S)(OC1)OC2`, the Kd was 58 nM in [1]; 46.7 nM in assay [9]; 50.7 nM in assay [10]; 56.3 nM in assay [11]; 57.3 nM in [12]. The Bmax turned out to be 963 fM assay-1 in assay [2]; 817 fM assay-1 in [3]; 869 fM assay-1 in assay [4]; 1030 fM assay-1 in assay [5]; 915 fM assay-1 in [6]. The IC50 in assay [7] worked out at 609 nM; in [8] it was 7500 nM.

Turning to `CC(C)(C)C12COC(c3ccc(N=C=S)cc3)(OC1)OC2`, the Bmax in [2] is 955 fM assay-1; in assay [13], 644 fM assay-1. For the same compound, the concentration for half-maximal inhibition (IC50) in assay [7] amounted to 62 nM; in assay [8], 90 nM. The Kd in [9] was found to be 47 nM; in [14] it was 72.2 nM.
